In ChEMBL document CHEMBL4513216, “Probing the Open Global Health Chemical Diversity Library for Multistage-Active Starting Points for Next-Generation Antimalarials” (ACS Infect Dis, 2020):

Assay: Toxicity liver stage against HepG2, at 10uM
Assay type: cell-based
Design: test concentration 10 uM, cell line HepG2-A16-CD81EGFP
Conditions: human, HepG2-A16-CD81EGFP cells; read-out: INHIBITION
Procedure, shortened: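 Uninfected HepG2-A16-CD81EGFP cells, 3 × 10^3 per well, 1536-well, plated on prespotted compound at 10 μM final, parasite-free screening media added to match infected plates; puromycin 10 μM positive, DMSO 0.5% negative; run in parallel with 48 h PbLuc assay at 37 °C, 5% CO2; viability by CellTiter-Glo luminescence, normalized to controls.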

SMILES | cytotoxicity at 10 µM [%]
Cc1cccc(-c2noc([C@@H]3Cc4nc[nH]c4CN3)n2)c1 | 0.442
c1cncc(O[C@H]2COCCN(C3CCC3)C2)c1 | 0.514
CC(C)C[C@@H]1N[C@H](C(=O)NCC2CC2)Cc2c[nH]c3cccc1c23 | 12.4
CCCNC(=O)COc1cc(C)c2c(C)nn(-c3ccccc3)c2n1 | -0.295
COc1ccc(NC(=O)C(c2ccc(OC)cc2)N2CCOCC2)cc1 (configuration not stated) | -3.39
O=C(CN1C(=O)CC2(CCCC2)C1=O)NCCc1nccs1 | 0.566
Cc1nc(C)c(CC(=O)NCc2ccccc2F)s1 | 6.23
Cc1nn(CCCNC(=O)C2CCN(S(C)(=O)=O)CC2)cc1Cl | -1.94
Cc1cc(C)c2nc(C)c(C(=O)N3CCC(N4CCCC4)CC3)cc2c1 | -3.19
O=C(CC1CCN(c2cccnn2)CC1)Nc1nncs1 | 1.01
NC(=O)c1cnc(NC2CC2)nc1CCNC(=O)CC1CCCC1 | 3.29
CC(C)S(=O)(=O)NC(=O)CC(c1ccccc1)C(F)(F)F (configuration not stated) | -43.9
COc1ccncc1NC(=O)c1[nH]nc(C(C)C)c1Br | 4.04
O=C1CC(N(C(=O)c2csc(-c3ccccc3)n2)C2CC2)C(=O)N1 (configuration not stated) | 15.2
CN(CCOc1cccc(S(C)(=O)=O)c1)CC(F)F | 13
CCc1ccc(C(=O)NCC2CCCN2CC)o1 (configuration not stated) | 0.632
CNC(=O)c1cccc(NC(=O)NC(C)CCc2cccn2C)c1C (configuration not stated) | -1.39
COc1cccc(CCC(=O)Nc2c(C)nn(C)c2C)c1OC | 1.98
Cc1cc(C)n(C2CN(Cc3ccc(C(=O)N4CCCC4)cc3)C2)n1 | 1.89
Cn1cc(CNC2CCc3ncnn3C2)c(-c2cccnc2)n1 (configuration not stated) | -5.92
CC1CCc2nc(NC(=O)CN(C)C(=O)c3ccco3)sc2C1 (configuration not stated) | -11.4
COCc1ccc(C(=O)N2CCCN(C(=O)OCC(C)C)CC2)cc1 | 13.4
CCc1ncc2c(n1)CN(Cc1cn3ccsc3n1)CC2 | -8.26

SMILES | cytotoxicity at 10 µM [%]
CC(=O)NCC1CCN(C(=O)NCCc2ccc3c(c2)OCO3)CC1 | -5.22
N#Cc1ccc(CN2CCN(C(=O)CCn3cncn3)CC2)cc1 | -7.06
CCCC(NC(=O)c1occc1C)c1nnn[nH]1 (configuration not stated) | -9.36
Cc1cc2n(n1)CC(CNC1CCN(c3ccccn3)CC1)CN2 (configuration not stated) | 6.09
CC(CNS(N)(=O)=O)c1ccc(F)c(F)c1 (configuration not stated) | -12.1
Cc1n[nH]c(C)c1C1CCCN1C(=O)NC(C)(C)C (configuration not stated) | -4.27
Cc1occc1C(=O)N1CCCN(Cc2cnn(C(C)C)c2)CC1 | -5.62
O=C(CCS(=O)(=O)C1CCCC1)NCCc1cccc(O)c1 | -3.09
Cc1nc(CN(C)C(=O)NC(C)c2ccc3c(c2)OCCO3)cs1 (configuration not stated) | -4.45
CC(C)c1ncc(Cl)c(C(=O)N2CCN(C3CCCC3)CC2)n1 | 8.69
Cc1nnnn1-c1cc(NCc2cccc(C#N)c2)ccc1F | 7.09
Cn1ccc(C(=O)NCc2cccc(Cn3ccnc3)c2)cc1=O | 8.42
Cn1c(CC2CCS(=O)(=O)C2)nnc1SCCOc1cccc(Cl)c1 (configuration not stated) | 14.4
COCCNC(=O)[C@]12COC[C@H]1CN(C1CCOCC1)C2 | -109
Cc1csc(CN2C[C@@H]3COC[C@]3(C(=O)NCc3ccco3)C2)n1 | -105
CS(=O)(=O)NCc1ncn2c1CN(CCN1CCCC1)CCC2 | -74.9
CCOCC1CN(C(=O)Cc2ccccn2)Cc2cn(CC)nc21 (configuration not stated) | 5.06
CS(=O)(=O)NC1CCc2c(ccc(=O)n2CC2CC2)C1 (configuration not stated) | 4.84
CN(Cc1ccccc1)CC1(O)CCCN(Cc2ccc(F)cc2)C1=O (configuration not stated) | -14.6
CCN(Cc1nc(COC)no1)Cc1cccnc1NC | -43.7
Cc1nsc(NC(=O)NC2CCOCC2)n1 | -10.1
Cc1nc(N2CC[C@@H](c3ccc4ccccc4c3)[C@H](O)C2)no1 | -3.65
CC(Cn1ccnc1)NCc1csc2c1CCCC2 (configuration not stated) | -3.37

SMILES | cytotoxicity at 10 µM [%]
COc1cccc(OCCn2c(C)c(C)oc2=O)c1 | -7.12
OC1CCN(CCCNc2nccc(C3CCCC3)n2)CC1 | -1.81
CN(C)c1cnn(CC(=O)N2Cc3ccccc3C2)c(=O)c1 | 4.52
CCC(C)N(Cc1ccncc1)Cc1cccc(Cn2cccn2)c1 (configuration not stated) | -45.1
CN(C)Cc1cc(-c2nccn2CCc2cccnc2)ccc1O | -42.9
Cc1cc(N2CCCN(CCc3ccccc3)CC2)ccn1 | -3.67
O=C1CCCN1C1CCCN(CCOc2ccc(F)cc2)C1 (configuration not stated) | 7.62
COc1ccc2c(c1)OCC(CNC(=O)NC(C)(C)C)C2 (configuration not stated) | -8.54
O=C(c1cncc(F)c1)N1CCC(c2ncc[nH]2)CC1 | -1.39
CC(=O)N(C/C=C/c1ccccc1)CCO | 4.64
COCc1ncc(CN2CC(Oc3c(C)cccc3C)C2)cn1 | 5.12
NC(=O)c1cc2c(nc1CCOc1ccc(F)cc1)CCC2 | 4.22
Cc1cc(C)n(CC(=O)N2CCCCC2CCc2cccs2)c(=O)n1 (configuration not stated) | 6.93
CCCn1cnnc1-c1nc2c([nH]1)CC(c1ccc(Cl)cc1)CNC2=O (configuration not stated) | -31.1
O=C(NCc1ccc2c(c1)OCO2)c1ccccc1C1CCNC1 (configuration not stated) | -3.6
COCc1cc(N(C)Cc2c(C)nn(C)c2C)n2nccc2n1 | 2.45
Fc1cc(Cl)cnc1N1CCCC(c2nccn2Cc2ccncc2)C1 (configuration not stated) | -2
Cc1ccc(OCC2CCCN(C(=O)c3csc(CN(C)C)n3)C2)cc1 (configuration not stated) | -3.16
Cc1ccc(-c2cc(C(=O)N3CCCC3c3cccnc3)[nH]n2)o1 (configuration not stated) | -1.41
Cc1ccc(OC2(C(=O)O)CCN(C(=O)CCc3ccco3)CC2)cc1 | -8.06
CC(=O)N1CCCn2nc(CNS(=O)(=O)c3cc(C)cs3)cc2C1 | -9.58
Cc1cc(F)ccc1OC1(C(=O)O)CCN(Cc2cccnc2N)CC1 | -1.83
CC(C)(N)C(=O)N1CCCC1c1cncc(Oc2ccc(F)cc2)n1 (configuration not stated) | 1.11

SMILES | cytotoxicity at 10 µM [%]
COc1ccc(CCNC(C)c2ccc3[nH]c(=O)[nH]c3c2)cc1OC (configuration not stated) | -16.8
Cc1cc(CNC(=O)Cc2c(C)nc3cc(=O)[nH]n3c2C)no1 | -7.36
Cc1noc(C)c1CNC(=O)N(C)C1CCN(c2ccccc2)C1=O (configuration not stated) | -8.63
Cc1cc(CN2CCN(C(=O)NCc3ccco3)CC2)no1 | -14.8
CC(C)Oc1ncccc1CNC(=O)N1CCCC1c1ccsc1 (configuration not stated) | -8.25
Cc1ccc(NC2CCN(C(=O)c3cccc4c3ccn4C)CC2)nn1 | -17.3
O=C(c1cc2ccccc2[nH]1)N1CCC(Nc2cccnn2)CC1 | -16.9
CCOc1ncccc1CNC(=O)Nc1ccccc1 | -4.87
Cc1cnn(CCNCc2nnc(-c3ccccc3)o2)c1 | -10.4
CC(=O)Nc1nc(CN2CCOC(Cn3cccn3)C2)cs1 (configuration not stated) | -5.69
CCN1CCN(C2CCN(Cc3nnc(C4CC4)o3)CC2)C1=O | 1.75
Cc1c(Cl)c(CN2CCCC2Cn2cncn2)nc2ccccc12 (configuration not stated) | -13.3
CCc1nc(C2CCCN2Cc2nc(Cc3ccccc3)no2)no1 (configuration not stated) | 3.12
Cc1nc(C)n(CC2CCCCN2Cc2ncc(C(C)(C)C)o2)n1 (configuration not stated) | 0.299
Cn1ccnc1COc1ccc(CN2CCN(CCO)CC2)cc1 | -10.2
Cn1cc(CCNC(=O)CCc2ccc3c(c2)OCO3)cn1 | -7.15
CC(C)CN(Cc1nc2c(cnn2C)c(=O)[nH]1)C(C)C | -9.96
COc1ccc(CNC(=O)N2CCC(Cc3cnn(C)c3)C2)cc1C (configuration not stated) | -9.52
Cc1nc(C)n(CC2CCCN2Cc2cn3c(C)cccc3n2)n1 (configuration not stated) | 2.02
CCc1nccn1C1CCCN(C(=O)CCCNc2ncccn2)C1 (configuration not stated) | -1.3
CN1CC(=O)N(c2cccnc2)CC12CCN(C(=O)C1CCCCC1)C2 (configuration not stated) | 1.55
CC(=O)NCC(=O)N1Cc2nccn2CC(COc2cccnc2)C1 (configuration not stated) | -2.6
Cn1nc(C2CCCN(Cc3cccc(F)c3)C2)c2nccnc21 (configuration not stated) | -3.96

SMILES | cytotoxicity at 10 µM [%]
Cc1occc1C(=O)N1Cc2nccn2CC(CN2CCCC2)C1 (configuration not stated) | -105
O=C(N1CCCC1)N1CCN(Cc2cccnc2)c2ncccc2C1 | 3.33
O=C(c1ccnnc1)N1C[C@H]2CCC[C@@]2(COCc2ccccn2)C1 | -78.7
O=C(c1ccncc1)N1CCOC2(COCCN(c3cccnc3)C2)C1 (configuration not stated) | 6.25
c1csc(CN2CCc3ncnc(C4CCOC4)c3CC2)n1 (configuration not stated) | 4.53
O=C1[C@H]2CN(Cc3ccco3)C[C@H]2CN1c1ccsc1 | -71.9
O=C(O)[C@]12CCCN(C3CCOC3)C[C@H]1CN(c1ncccn1)C2 (some centres not stated) | -97.4
COCCN1C[C@@H]2[C@@H](OC)CCN(S(=O)(=O)c3cccnc3)[C@@H]2C1 | -71.7
c1cncc(CN2CCn3c(Cn4cncn4)cnc3C2)c1 | -70.9
CN(Cc1cn2c(n1)CN(Cc1ccsc1)CC2)Cc1ccco1 | -78.5
O=C(c1cccnc1)N1CCn2cc(CN3CCCC3)nc2C1 | -74.8
COc1cccc(CNc2c(C)nn(C(C)C)c2C)c1 | -46.9
Cn1ncc2c1CCCC2NCc1cc(Br)cs1 (configuration not stated) | -0.481
O=C1CC2(CCN(Cc3ccncc3)C2)CN1c1ccc2c(c1)OCO2 (configuration not stated) | -74.1
c1ccc(OC[C@@H]2CCC[C@@]23CNCCO3)nc1 | 9.93
Cc1csc(CN2CCn3c(COc4cccnc4)cnc3C2C)n1 (configuration not stated) | -98.4
CN(Cc1ccco1)[C@@H]1CN(Cc2cccs2)C[C@@H]2CCCO[C@@H]21 | 3.65
Cn1nc(COc2cccnc2)c2c1CCN(Cc1ccco1)C2 | -5.57
CCc1ccc(CN2CCN(C)c3ncccc3C2)o1 | 3.78
Cc1[nH]c(C2(N)CCCCC2)nc(=O)c1C | -0.846
